From paper PMC9470386 (Plant Direct, 2022)
Entries after “also recorded” stand apart in the source; their conditions may differ.

What was measured:
[1] = biological target: T1, AtDLK2 wt (Arabidopsis thaliana, UniProt F4J6L0); assay: Differential scanning fluorimetry, AtDLK2 wt; assay type: binding
T1 sequence (F4J6L0 1-273): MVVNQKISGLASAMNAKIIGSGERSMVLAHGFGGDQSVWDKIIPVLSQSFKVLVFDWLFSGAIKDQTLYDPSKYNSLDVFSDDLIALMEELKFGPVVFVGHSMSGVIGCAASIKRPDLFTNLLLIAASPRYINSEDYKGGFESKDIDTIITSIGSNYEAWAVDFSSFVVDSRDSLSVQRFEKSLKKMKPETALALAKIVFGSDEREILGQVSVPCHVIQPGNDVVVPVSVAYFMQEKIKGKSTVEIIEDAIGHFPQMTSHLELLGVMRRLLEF

[2] = biological target: T2, AtDLK2 F167L (Arabidopsis thaliana, UniProt F4J6L0, F167L); assay: Differential scanning fluorimetry, AtDLK2 F167L; assay type: binding
T2 sequence (F4J6L0 1-273 F167L): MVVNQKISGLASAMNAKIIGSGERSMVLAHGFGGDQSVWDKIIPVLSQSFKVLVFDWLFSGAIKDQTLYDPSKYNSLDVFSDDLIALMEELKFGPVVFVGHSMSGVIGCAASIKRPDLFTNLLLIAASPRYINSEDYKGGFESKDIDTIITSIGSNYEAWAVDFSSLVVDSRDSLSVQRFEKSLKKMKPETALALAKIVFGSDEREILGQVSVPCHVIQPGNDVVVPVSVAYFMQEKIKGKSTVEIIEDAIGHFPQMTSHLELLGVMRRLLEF
How it was run: (§1)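 Recombinant protein was expressed in E. coli BL21(DE3), GST-affinity captured, tag removed by on-column HRV3 protease, then size-exclusion purified. DSF used 10 μg protein with rac-GR24 and 3× (final) Sypro Orange in 20 mM TRIS-HCl, 30 mM NaCl, 1 mM TCEP-HCl, pH 7.7. Heating ran 25–95°C at 1°C per minute, in triplicate, and was read from the denaturation curve and its derivative.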

[3] = biological target: T3, AtD14 (Arabidopsis thaliana, UniProt Q9SQR3); assay: Differential scanning fluorimetry, AtD14; assay type: binding
T3 sequence (Q9SQR3 1-267): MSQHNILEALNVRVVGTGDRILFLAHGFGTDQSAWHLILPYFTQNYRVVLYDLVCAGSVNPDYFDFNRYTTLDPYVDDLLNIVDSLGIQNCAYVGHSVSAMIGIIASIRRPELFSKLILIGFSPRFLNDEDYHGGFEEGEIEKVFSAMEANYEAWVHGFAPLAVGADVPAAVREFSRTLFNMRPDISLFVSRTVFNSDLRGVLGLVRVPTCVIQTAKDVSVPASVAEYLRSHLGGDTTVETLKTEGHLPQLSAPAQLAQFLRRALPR
How it was run: as §1

[4] = biological target: T4, AtDLK2 F167A (Arabidopsis thaliana, UniProt F4J6L0, F167A); assay: Differential scanning fluorimetry, AtDLK2 F167A; assay type: binding
T4 sequence (F4J6L0 1-273 F167A): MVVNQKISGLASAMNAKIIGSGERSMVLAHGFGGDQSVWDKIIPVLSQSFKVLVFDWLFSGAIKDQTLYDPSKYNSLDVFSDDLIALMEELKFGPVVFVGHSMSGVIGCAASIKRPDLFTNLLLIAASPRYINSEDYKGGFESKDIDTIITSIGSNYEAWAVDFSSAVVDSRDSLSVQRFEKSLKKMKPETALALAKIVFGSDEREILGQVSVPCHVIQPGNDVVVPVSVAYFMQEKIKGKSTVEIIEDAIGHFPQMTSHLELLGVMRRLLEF
How it was run: as §1

[5] = biological target: T3, AtD14; conditions: substrate rac‐GR24; ref Zhao et al., 2013; cited from earlier work
[6] = biological target: T3, AtD14; assay: Inhibition of AtD14 enzymatic activity on pNP acetate; assay type: biochemical; conditions: for inhibition of the enzymatic activity of AtD14 (in words): pNP acetate as substrate
[7] = biological target: T5, AtKAI2 (Arabidopsis thaliana, UniProt Q9SZU7); assay: Inhibition of AtKAI2 enzymatic activity on pNP acetate; assay type: biochemical; conditions: for inhibition of the enzymatic activity of AtKAI2 (in words): pNP acetate as substrate
T5 sequence (Q9SZU7 1-270): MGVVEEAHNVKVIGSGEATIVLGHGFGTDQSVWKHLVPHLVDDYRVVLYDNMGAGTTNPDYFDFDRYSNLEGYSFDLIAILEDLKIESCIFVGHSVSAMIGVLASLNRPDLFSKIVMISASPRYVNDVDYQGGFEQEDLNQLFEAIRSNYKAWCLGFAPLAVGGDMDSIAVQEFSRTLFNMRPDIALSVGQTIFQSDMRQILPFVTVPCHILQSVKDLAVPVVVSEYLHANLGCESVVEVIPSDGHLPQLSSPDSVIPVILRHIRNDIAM

[8] = biological target: T4, AtDLK2 F167A; assay: Michaelis–Menten kinetics on para‐nitrophenyl acetate, AtDLK2 F167A; assay type: biochemical; conditions: substrate pNP acetate
[9] = biological target: T5, AtKAI2; assay: Michaelis–Menten kinetics on para‐nitrophenyl acetate, AtKAI2; assay type: biochemical; conditions: substrate pNP acetate
[10] = test system: AtDLK2 wt; assay: Michaelis–Menten kinetics on para‐nitrophenyl acetate, AtDLK2 wt; assay type: biochemical, Arabidopsis thaliana; conditions: substrate pNP acetate
[11] = biological target: T6, AtDLK2 (Arabidopsis thaliana, UniProt F4J6L0); conditions: at high concentrations; ref Végh et al., 2017; cited from earlier work
T6 sequence (F4J6L0 1-273): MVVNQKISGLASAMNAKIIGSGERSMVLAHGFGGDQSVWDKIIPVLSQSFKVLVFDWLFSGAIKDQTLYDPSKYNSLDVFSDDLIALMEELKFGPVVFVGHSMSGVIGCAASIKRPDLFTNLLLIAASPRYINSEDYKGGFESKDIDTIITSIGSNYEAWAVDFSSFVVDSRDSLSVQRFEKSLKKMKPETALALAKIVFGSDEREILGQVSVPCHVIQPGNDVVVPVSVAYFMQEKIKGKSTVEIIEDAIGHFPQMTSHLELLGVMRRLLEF

[12] = biological target: T6, AtDLK2; conditions: ref Végh et al., 2017; cited from earlier work
[13] = substrate: CC(=O)Oc1ccc([N+](=O)[O-])cc1; assay: Michaelis–Menten kinetics on para‐nitrophenyl acetate, AtKAI2; assay type: biochemical, Arabidopsis thaliana; conditions: other: AtKAI2, substrate pNP acetate; pH 7.0
[14] = substrate: CC(=O)Oc1ccc([N+](=O)[O-])cc1; assay: Michaelis–Menten kinetics on para‐nitrophenyl acetate, AtDLK2 wt; assay type: biochemical, Arabidopsis thaliana; conditions: other: AtDLK2 wt, substrate pNP acetate; pH 7.0
[15] = substrate: CC(=O)Oc1ccc([N+](=O)[O-])cc1; assay: Michaelis–Menten kinetics on para‐nitrophenyl acetate, AtDLK2 F167A; assay type: biochemical, Arabidopsis thaliana; conditions: other: AtDLK2 F167A, substrate pNP acetate; pH 7.0
[16] = substrate: CC(=O)Oc1ccc([N+](=O)[O-])cc1; assay: Michaelis–Menten kinetics on para‐nitrophenyl acetate, AtDLK2 F167L; assay type: biochemical, Arabidopsis thaliana; conditions: other: AtDLK2 F167L, substrate pNP acetate; pH 7.0
[17] = substrate: CC(=O)Oc1ccc([N+](=O)[O-])cc1; assay: Michaelis–Menten kinetics on para‐nitrophenyl acetate, AtD14; assay type: biochemical, Arabidopsis thaliana; conditions: other: AtD14, substrate pNP acetate; pH 7.0
[18] = 100 μM concentration of 1, pNP acetate as substrate

## CC1=C[C@H](O/C=C2/C(=O)O[C@@H]3c4ccccc4C[C@H]23)OC1=O (racemic) [rac‐GR24]
[1]
  rac‐GR24‐induced destabilization in DSF: no or marginal
[2]
  rac‐GR24‐induced destabilization in DSF: no or marginal
[3]
  rac‐GR24‐induced destabilization in DSF: clearly destabilize
[4]
  rac‐GR24‐induced destabilization in DSF: no or marginal
[5]
  turnover rate of AtD14: 1 molecule/3 min

## CC1(c2ccccc2)CC(C)(C)N2C(=O)C(=O)c3cccc1c32 (stereo not shown) [Compound 1, 4,4,6‐Trimethyl‐6‐phenyl‐5,6‐dihydro‐4H‐pyrrolo[3,2,1‐ij]quinoline‐1,2‐dione]
[6]; [18]
  retained activity of AtD14: 84%
[6]; 1 at concentrations of 12.5 μM or higher
  decrease of AtD14's enzymatic activity: slight decrease
[6]
  inhibition of the enzymatic activity of AtD14 (in words): only marginally inhibits
[6]; listed as compound 1
  inhibition of the enzymatic activity of AtD14 (in words): only marginally decreasing
[7]; [18]
  retained activity of AtKAI2: 95%
[7]; 1 at concentrations of 50 μM or higher
  decrease of AtKAI2's activity: marginal decrease
[7]
  inhibition of the enzymatic activity of AtKAI2 (in words): only marginally inhibits
[7]; listed as compound 1
  inhibition of the enzymatic activity of AtKAI2 (in words): only marginally decreasing

## CC(=O)Oc1ccc([N+](=O)[O-])cc1 [pNP acetate, para‐nitrophenyl acetate]
[8]
  turnover number (kcat): 67 molecules per second
[9]
  catalytic efficiency of AtKAI2 relative to AtD14: 94 times higher
[10]
  catalytic efficiency of AtDLK2 relative to AtD14: 625 times higher
  catalytic efficiency of AtDLK2 relative to AtKAI2: 6.7 times higher

## (−)‐5‐deoxystrigol
[11]
  reaction of AtDLK2 in DSF experiments (in words): able to react
[12]
  hydrolytic activity of AtDLK2 (in words): moderate hydrolytic activity; also recorded: poor but detectable hydrolytic activity

B1: AtKAI2 (Arabidopsis thaliana) (protein)
chain: MGVVEEAHNVKVIGSGEATIVLGHGFGTDQSVWKHLVPHLVDDYRVVLYDNMGAGTTNPDYFDFDRYSNLEGYSFDLIAILEDLKIESCIFVGHSVSAMIGVLASLNRPDLFSKIVMISASPRYVNDVDYQGGFEQEDLNQLFEAIRSNYKAWCLGFAPLAVGGDMDSIAVQEFSRTLFNMRPDIALSVGQTIFQSDMRQILPFVTVPCHILQSVKDLAVPVVVSEYLHANLGCESVVEVIPSDGHLPQLSSPDSVIPVILRHIRNDIAM
[13]
  Km: 1.56 ± 0.06 × 10^−3 M
  kcat: 23.6 ± 0.6 s⁻¹
  kcat/Km: 15100 ± 600 M⁻¹ s⁻¹

B2: AtDLK2 wt (Arabidopsis thaliana) (protein)
chain: MVVNQKISGLASAMNAKIIGSGERSMVLAHGFGGDQSVWDKIIPVLSQSFKVLVFDWLFSGAIKDQTLYDPSKYNSLDVFSDDLIALMEELKFGPVVFVGHSMSGVIGCAASIKRPDLFTNLLLIAASPRYINSEDYKGGFESKDIDTIITSIGSNYEAWAVDFSSFVVDSRDSLSVQRFEKSLKKMKPETALALAKIVFGSDEREILGQVSVPCHVIQPGNDVVVPVSVAYFMQEKIKGKSTVEIIEDAIGHFPQMTSHLELLGVMRRLLEF
[14]
  Km: 2.58 ± 0.10 × 10^−4 M
  kcat: 26.6 ± 0.7 s⁻¹
  kcat/Km: 103000 ± 4000 M⁻¹ s⁻¹

B3: AtDLK2 F167A (Arabidopsis thaliana; F167A) (protein)
chain: MVVNQKISGLASAMNAKIIGSGERSMVLAHGFGGDQSVWDKIIPVLSQSFKVLVFDWLFSGAIKDQTLYDPSKYNSLDVFSDDLIALMEELKFGPVVFVGHSMSGVIGCAASIKRPDLFTNLLLIAASPRYINSEDYKGGFESKDIDTIITSIGSNYEAWAVDFSSAVVDSRDSLSVQRFEKSLKKMKPETALALAKIVFGSDEREILGQVSVPCHVIQPGNDVVVPVSVAYFMQEKIKGKSTVEIIEDAIGHFPQMTSHLELLGVMRRLLEF
[15]
  Km: 2.78 ± 0.08 × 10^−4 M
  kcat: 66.9 ± 0.6 s⁻¹
  kcat/Km: 241000 ± 7000 M⁻¹ s⁻¹

B4: AtDLK2 F167L (Arabidopsis thaliana; F167L) (protein)
chain: MVVNQKISGLASAMNAKIIGSGERSMVLAHGFGGDQSVWDKIIPVLSQSFKVLVFDWLFSGAIKDQTLYDPSKYNSLDVFSDDLIALMEELKFGPVVFVGHSMSGVIGCAASIKRPDLFTNLLLIAASPRYINSEDYKGGFESKDIDTIITSIGSNYEAWAVDFSSLVVDSRDSLSVQRFEKSLKKMKPETALALAKIVFGSDEREILGQVSVPCHVIQPGNDVVVPVSVAYFMQEKIKGKSTVEIIEDAIGHFPQMTSHLELLGVMRRLLEF
[16]
  Km: 2.53 ± 0.16 × 10^−4 M
  kcat: 69.8 ± 1.5 s⁻¹
  kcat/Km: 276000 ± 17000 M⁻¹ s⁻¹

B5: AtD14 (Arabidopsis thaliana) (protein)
chain: MSQHNILEALNVRVVGTGDRILFLAHGFGTDQSAWHLILPYFTQNYRVVLYDLVCAGSVNPDYFDFNRYTTLDPYVDDLLNIVDSLGIQNCAYVGHSVSAMIGIIASIRRPELFSKLILIGFSPRFLNDEDYHGGFEEGEIEKVFSAMEANYEAWVHGFAPLAVGADVPAAVREFSRTLFNMRPDISLFVSRTVFNSDLRGVLGLVRVPTCVIQTAKDVSVPASVAEYLRSHLGGDTTVETLKTEGHLPQLSAPAQLAQFLRRALPR
[17]
  Km: 2.00 ± 0.16 × 10^−2 M
  kcat: 3.2 ± 0.06 s⁻¹
  kcat/Km: 160 ± 12 M⁻¹ s⁻¹
